SUMO1-SIM PPI: modulators of SUMO1 protein-protein interactions, primary screen, biochemical, uHTS. Small ubiquitin-related modifier 1 (Homo sapiens), P63165. SUMO1 binding to a labelled peptide, TR-FRET, 1 h. inhibition, % at 20 µM. actives 0.33% (n = 360,000); in the data active means inhibition above about 37%
Target sequence (P63165 whole entry, looked up): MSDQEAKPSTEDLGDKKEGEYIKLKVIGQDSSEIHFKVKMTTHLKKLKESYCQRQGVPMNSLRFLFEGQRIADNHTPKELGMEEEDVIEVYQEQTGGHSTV
GRK2 aptamer HTS: compounds blocking aptamer binding on GRK2 – biochemical, human GRK2, bead flow cytometry, HTS, primary screen; actives 0.59% (n = 330,000); FAM-aptamer displacement from GRK2; Beta-adrenergic receptor kinase 1 (Homo sapiens), P25098; inhibition of aptamer binding, % at 10 µM;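 active means inhibition of aptamer binding above 40%, roughly 3 SD of noise, on plates passing a quality check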;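 further: median bead fluorescence of bound FAM aptamer so fluorescent compounds give negative values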
LMPTP inh: LMPTP phosphatase inhibitors, primary screen, biochemical, fluorescence intensity, uHTS | AID 651560, 2012 | actives 0.22% (n = 360,000) | recombinant LMPTP-A, OMFP fluorogenic substrate | inhibition, % at 20 µM | Low molecular weight phosphotyrosine protein phosphatase (Homo sapiens), P24666;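 active means compounds that cut the enzyme signal by at least half of the control window in the single-dose screen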;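 further: plate controls were DMSO wells with enzyme plus substrate for no effect and substrate without enzyme for full effect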
Target sequence (P24666 whole entry, looked up): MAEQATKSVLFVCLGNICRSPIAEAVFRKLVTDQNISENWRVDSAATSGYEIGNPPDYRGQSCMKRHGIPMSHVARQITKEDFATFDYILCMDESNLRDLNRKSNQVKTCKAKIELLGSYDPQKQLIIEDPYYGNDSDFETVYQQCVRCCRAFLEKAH
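Assay system: LMPTP-A enzyme. Input: 0.625 nM LMPTP-A final. Probe or stimulus: 400 µM OMFP. Compound dosing: single 20 µM dose. Schedule: 50 min dark incubation at room temperature. Detection: fluorescence intensity of OMFP turnover product. Read-out: percent inhibition versus substrate-only and uninhibited controls. Benchmarks: no-enzyme low control, uninhibited high control.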
DNMT1 inh: human DNMT1 methyltransferase inhibitors, primary screen, biochemical, molecular beacon, fluorescence, HinP1I cleavage, uHTS. inhibition (reported as % activation of signal), % at 10 µM. actives 0.83% (n = 360,000); in the data active means inhibition above about 50%
Scp1 inh: Scp-1 phosphatase inhibitors, primary screen, biochemical, colorimetric, uHTS. Recombinant Scp1, phosphopeptide, malachite green phosphate absorbance. inhibition, % at 20 µM. AID 493091, 2011. actives 0.88% (n = 340,000);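 active means inhibition above about 50% at 20 µM, limit read from the data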;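 further: plate controls were DMSO wells with enzyme for no effect and wells lacking enzyme for full effect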
Target sequence (Q9GZU7 76-261 limits assumed): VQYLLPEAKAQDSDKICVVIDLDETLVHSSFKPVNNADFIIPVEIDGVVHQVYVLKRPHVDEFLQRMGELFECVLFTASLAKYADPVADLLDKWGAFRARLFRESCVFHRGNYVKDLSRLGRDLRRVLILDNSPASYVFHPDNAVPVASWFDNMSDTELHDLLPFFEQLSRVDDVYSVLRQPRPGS
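Test system: SCP-1 phosphatase catalytic domain, residues 76-261; measured by: colorimetric phosphate reagent with accelerator and stabiliser, absorbance at 630 nm; timing: enzyme reaction 45 min at room temperature, colour 5 min, stabilisation 30 min; also added: Phosphorylated 17-residue peptide substrate; compound dosing: one concentration, 20 µM, with 1.0% DMSO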
STEP inh: STEP phosphatase inhibitors, primary screen, biochemical, fluorescence intensity, uHTS. recombinant STEP, OMFP fluorogenic substrate. Tyrosine-protein phosphatase non-receptor type 5 (Homo sapiens), P54829. inhibition, % at 20 µM. actives 0.25% (n = 360,000);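 active means inhibition at 20 µM, scaled per plate between control wells, above about 37%, limit read from the data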;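 further: 0% = DMSO with enzyme and substrate and 100% = substrate only without enzyme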
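medium = Bis-Tris buffer pH 6.0, 2.5 mM DTT, 0.005% Tween 20 | test system = STEP (striatal-enriched tyrosine phosphatase) enzyme, cell-free | measure = normalized % inhibition | compound dosing = 20 µM, 1% DMSO | also added = 25 µM OMFP | schedule = reaction 20 min, ambient temperature | measured by = fluorescence read at 480 nm ex / 540 nm em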
Scp1 confirm: Scp-1 phosphatase inhibitors, retest, confirmation, biochemical, colorimetric, single concentration; recombinant SCP-1 catalytic domain, phosphate release, malachite green absorbance; inhibition, % at 20 µM; actives 61% (n = 2,500); shares compounds with Scp1 inh;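 further: plate controls were DMSO with enzyme for no effect and buffer wells lacking enzyme for full effect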
MG interference: colorimetric readout interference by compounds, confirmation, artefact control for Scp-1 inhibitor project, biochemical, single concentration; shares compounds with Scp1 inh; Colorimetric interference counterscreen, malachite green absorbance 630 nm; apparent inhibition (interference), % at 20 µM; 2,500 tested, under 10 active; AID 540313, 2011;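 further: compounds added after enzyme reaction finished so only phosphate colour detection is probed; plate controls were DMSO wells with completed Scp-1 reaction for no effect and substrate wells lacking enzyme for full effect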
Scp1 DSF: Scp-1 binding by thermal shift, confirmation, orthogonal assay for Scp-1 inhibitor project, biophysical, differential scanning fluorimetry; shares compounds with Scp1 inh; Recombinant SCP1, Sypro Orange thermal shift Tm; thermal shift relative to vanadate control, % at 40 µM; actives 25% (n = 1,500);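 active means substances whose mean melting-temperature shift, as a percentage of the reference inhibitor's shift, reaches about 5.3%, limit read from the data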;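 further: 0% = Tm of DMSO wells and 100% = Tm with sodium orthovanadate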
DNMT1 inh conf: DNMT1 methyltransferase inhibitor retest, confirmation, biochemical, molecular beacon, fluorescence, single concentration. shares compounds with DNMT1 inh. DNMT1 molecular beacon HinP1I cleavage. inhibition, % at 10 µM. actives 8% (n = 2,300);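 active means average inhibition of at least 30% in the single-concentration confirmation test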
DNMT1 interf: beacon fluorescence artifact counter-screen; actives 1% (n = 2,300); shares compounds with DNMT1 inh; AID 602387; activation (fluorescence interference), % at 10 µM; DNMT1 molecular beacon spectral interference counterscreen, fluorescence 485/520;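 active means activation of at least 30% at 10 µM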;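 further: DNMT1 catalytic domain with a HinP1I cleavage step and a FAM/dabcyl DNA beacon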
The depositor's hits bear a star; . = no result given. Only some compounds are listed: those with a hit (about 2.1% of all), similar ones and a draw of the others.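 How the source made its calls, unless noted: active means inhibition of at least 30% at 20 µM; inactive means the rest.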

SMILES	SUMO1-SIM PPI	GRK2 aptamer HTS	LMPTP inh	DNMT1 inh	Scp1 inh	STEP inh	Scp1 confirm	MG interference	Scp1 DSF	DNMT1 inh conf	DNMT1 interf
COc1ccccc1/C=N/NC(=O)c1cc2c(ccc3ccccc32)o1	-9.4	0.0	3.7	-3.6	4.7	-0.4	.	.	.	.	.
CCCc1ccc(C(O)c2ncc(-c3ccccc3F)[nH]2)cc1 (stereo not given)	-1.7	.	2.2	-6.3	.	-1.5	.	.	.	.	.
c1ccc(COc2cccc(-c3cc4nc(NCCCn5ccnc5)ccn4n3)c2)cc1	-0.9	.	-2.4	-16.5	.	1.4	.	.	.	.	.
CCOC(=O)C1=CCN(S(=O)(=O)c2ccccc2C)C1c1ccc(Cl)cc1 (stereo not given)	6.6	.	2.2	-2.6	.	3.6	.	.	.	.	.
COCCCNC(=O)/C(C#N)=C/c1ccc(OCC(=O)O)c(OC)c1	26.5	44.0*	15.3	89.4*	57.1*	34.3	60.4*	-9.0	7.5*	17.1	0.0
CCCCCCNC(=O)O[C@H]1Cn2c(=O)ccc(=O)n2[C@@H]2CN(S(=O)(=O)c3ccc(C)cc3)C[C@]12O	0.3	.	0.0	-1.8	.	2.0	.	.	.	.	.
C#Cc1ccc([C@@H]2C=C(C(=O)O)O[C@H](OCC)[C@H]2CCCO)cc1	30.5	.	-1.2	52.4*	52.6*	11.9	47.2*	-17.2	-13.0	3.2	0.3
CC(=O)NC(C)(c1ccccc1)c1nc(-c2cncnc2)cs1 (stereo not given)	-4.7	.	-1.8	4.8	.	-1.7	.	.	.	.	.
O=C1CCCC(O)=C1Sc1ccccc1C(=O)O	13.1	31.0	3.3	66.7*	56.7*	7.7	36.8*	-17.8	0.8	1.8	0.1
COc1cc(NC(=O)c2noc3c2CCC3)c(OC)cc1Cl	7.0	21.0	4.3	101.4*	71.9*	10.7	69.7*	-12.9	3.4	11.3	1.7
CCOC(=O)C1(C)CCCN1C(=O)c1ccc(OC)c(F)c1 (stereo not given)	0.2	.	-1.3	3.9	.	0.3	.	.	.	.	.
C=C(C)C(=O)Nc1cccc(C2=NOC3(C2)C[C@@H](C(N)=O)N(C(=O)c2cc([N+](=O)[O-])cc([N+](=O)[O-])c2C)C3)c1 (stereo not given in full)	46.0*	2.0	0.9	95.9*	69.7*	0.8	64.2*	-6.0	4.2	16.7	3.3
CCOc1ccccc1C(O)C1=CC(=O)c2ccccc2C1=O (stereo not given)	9.1	.	27.2	95.8*	74.7*	2.1	54.1*	-19.5	14.3*	11.2	-3.3
Cc1ccc(S(=O)(=O)Cc2ccc(C(=O)N3CCc4ccccc4C3)o2)cc1	0.1	17.0	8.1	81.0*	75.5*	5.3	54.1*	-18.6	-0.7	4.9	3.9
CCC1=NN2C(=N)/C(=C\c3ccc(OCc4cc(=O)n5nc(CC)sc5n4)c(OC)c3)C(=O)N=C2S1	43.8*	.	2.8	86.8*	74.6*	0.0	50.7*	-7.6	2.7	15.2	-0.2
